Screening results: PubChem BioAssay, several laboratories
Apaf1 inhib = human Apaf-1 inhibition; O14727; reconstituted apoptosome caspase-3 activity, DEVD-Rh110 fluorescence; inhibition, % at 20 µM; 330,000 compounds, 0.71% hits; AID 489030; active = inhibition of at least 40% at 20 µM;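 note: plate controls were DMSO wells for no effect and DEVD-CHO caspase inhibitor wells for full effect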
Target sequence (O14727 whole entry, looked up): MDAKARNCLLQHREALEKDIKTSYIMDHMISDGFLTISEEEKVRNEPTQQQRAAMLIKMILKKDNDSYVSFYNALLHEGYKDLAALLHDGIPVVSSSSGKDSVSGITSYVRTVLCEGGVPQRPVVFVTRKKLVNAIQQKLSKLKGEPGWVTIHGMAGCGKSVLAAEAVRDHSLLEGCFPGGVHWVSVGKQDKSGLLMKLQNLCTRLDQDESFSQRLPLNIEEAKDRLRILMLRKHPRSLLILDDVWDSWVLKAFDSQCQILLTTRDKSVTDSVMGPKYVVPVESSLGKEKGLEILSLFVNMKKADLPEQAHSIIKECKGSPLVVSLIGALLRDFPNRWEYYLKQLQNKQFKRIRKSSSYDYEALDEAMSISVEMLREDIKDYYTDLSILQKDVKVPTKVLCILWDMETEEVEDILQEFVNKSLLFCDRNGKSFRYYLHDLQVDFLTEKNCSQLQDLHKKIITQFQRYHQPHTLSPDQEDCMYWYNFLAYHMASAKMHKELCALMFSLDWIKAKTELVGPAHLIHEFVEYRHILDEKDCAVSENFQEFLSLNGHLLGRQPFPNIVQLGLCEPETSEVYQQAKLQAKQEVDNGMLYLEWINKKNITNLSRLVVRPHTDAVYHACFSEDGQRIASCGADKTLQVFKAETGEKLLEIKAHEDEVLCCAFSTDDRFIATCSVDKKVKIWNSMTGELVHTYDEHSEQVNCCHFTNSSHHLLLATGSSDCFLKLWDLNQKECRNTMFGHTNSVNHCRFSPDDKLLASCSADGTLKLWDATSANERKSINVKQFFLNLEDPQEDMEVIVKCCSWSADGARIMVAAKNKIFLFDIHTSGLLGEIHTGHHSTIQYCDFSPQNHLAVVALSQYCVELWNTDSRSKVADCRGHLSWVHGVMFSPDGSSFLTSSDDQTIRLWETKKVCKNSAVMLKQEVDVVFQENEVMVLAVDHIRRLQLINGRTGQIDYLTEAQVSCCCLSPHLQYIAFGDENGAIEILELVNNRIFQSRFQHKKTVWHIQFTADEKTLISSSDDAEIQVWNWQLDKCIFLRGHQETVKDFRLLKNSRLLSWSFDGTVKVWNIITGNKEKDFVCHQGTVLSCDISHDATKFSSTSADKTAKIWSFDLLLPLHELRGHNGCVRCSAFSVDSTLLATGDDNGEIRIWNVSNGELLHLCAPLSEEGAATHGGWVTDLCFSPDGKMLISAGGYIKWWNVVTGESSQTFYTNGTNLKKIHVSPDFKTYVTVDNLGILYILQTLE
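detection = Rh110 fluorescence intensity | test system = biochemical Apaf-1 apoptosome reconstitution | also added = cytochrome c and DEVD-Rh110 substrate | schedule = 30 min plus 50 min, RT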
SUMO HTRF inh = inhibitors of human SUMOylation (UBC9) | AID 2006 | inhibition, % at 35 µM | P63279 | HTRF SUMOylation assay, SAE1/SAE2 + UBC9, in vitro | 290,000 compounds, 0.36% hits; in the data active = inhibition above about 50%, passing the limit was not always enough
DTT redox prof = compounds producing H2O2 with reducing agent – biochemical, NIH compound library profiling, artefact control for MLSCN library redox annotation, primary screen; activation, % at 10 µM; DTT-dependent redox cycling H2O2, phenol red/HRP absorbance; 100% = 100 µM peroxide control, 0% = buffer; AID 878; 200,000 compounds, 0.03% hits;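 active = activation of at least 50% relative to the plate's high and low controls in the primary single-dose screen; inactive = activation below 50%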;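 note: compound incubated with DTT at 0.8 mM final as the reducing agent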
GSTO1 inh = counter-screen for RBBP9 inhibitors: inhibitors of human GSTO1. recombinant GSTO1, activity-based probe fluorescence polarization. P78417. inhibition, % at 5.96 µM. 300,000 compounds, 1.1% hits;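 active = inhibition above the campaign mean inhibition plus 3 SD, cut at about 35% in these data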;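 note: 0% = GSTO1-1 with DMSO and 100% = wells lacking GSTO1-1 enzyme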
HKDC1 inhibitor = HKDC1 (human) hexokinase inhibition; Q2TB90; recombinant HKDC1, G6PDH/diaphorase resazurin coupled fluorescence; inhibition, % at 20 µM; 340,000 compounds, 0.16% hits; AID 493160;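 active = inhibition above about 35% when tested at 20 µM, limit read from the data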;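 note: plate controls were DMSO wells with enzyme for no effect and DMSO wells lacking enzyme for full effect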
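Test system: recombinant HKDC1 (HK5) hexokinase enzyme, produced in-house / Doses: 20 µM test compound, 1% DMSO / Timing: 90 min, room temperature / Detection: G6PDH/diaphorase-coupled fluorescence, 1 mM NADP, 100 µM resazurin, 525/613 nm / Control set: DMSO wells with and without enzyme mix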
Apaf-1 inh conf = Apaf-1 inhibition, single-dose confirmed | reconstituted apoptosome, caspase-3 DEVD-Rh110 fluorescence | inhibition, % at 20 µM | 1,800 compounds, 25% hits | shares compounds with Apaf1 inhib;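 active = mean inhibition of at least 40% at 20 µM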;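 note: plate controls were DMSO wells for no effect and DEVD-CHO caspase inhibitor control wells for full effect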
Rh110 quench = interferes with Rh110 fluorescence, flagging false Apaf-1 inhibitors; shares compounds with Apaf1 inhib; Rh110 fluorescence interference, quenched caspase reaction; 1,800 tested, under 10 active; activation (fluorescence interference), % at 20 µM; AID 504615;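 active = signal rise of 40% or more at 20 µM, treated as a fluorescence artifact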
Fluor interf inh = Apaf-1 inhibitor counter-screen fluorescence artifact; shares compounds with Apaf1 inhib; fluorescence interference counterscreen, Apaf-1 assay format; IC50, µM; 460 tested, under 10 active; AID 588538; call rule not given here
The depositor's hits bear a star; . = no result given; ! = a repeat was not active. Rows were chosen to be rich in hits. Some 1.4% of all compounds tested hit in one or more screens of this group.

SMILES	Apaf1 inhib	SUMO HTRF inh	DTT redox prof	GSTO1 inh	HKDC1 inhibitor	Apaf-1 inh conf	Rh110 quench	others
Cc1[nH]n(-c2ccccc2)c(=O)c1/C=N/NC(=O)c1cccc([N+](=O)[O-])c1	56*	-52	-1	2	-11	53*	1	Fluor interf inh=>100
COc1ccc(CN2CCC(C(=O)Nc3ccc(Oc4cccnc4)cc3)CC2)cc1	58*	2	.	1	-8	17	16
CCOC(=O)N1CCC(NC(=O)CN2C(=O)CSc3ncccc32)CC1	63*	6	-1	9	-4	8	1
Cc1ccc(S(=O)(=O)N2CCN(C(=O)COC(=O)c3oc4ccccc4c3C)CC2)cc1	12	.	.	0	-1	.	.
COCCNC(=O)c1ccccc1NC(=O)CCSc1ccccc1	5	3	0	13	-9	.	.
COc1cc(SC)ccc1C(=O)Nc1ccc2c(c1)CCC2	24	-6	.	-4	0	.	.
C#CCOCCOCCOCCNc1nc(N2CCN(C(=O)[C@H](CCCN=C(N)N)n3cc(C(N)[C@@H](C)CC)nn3)CC2)nc(N2CCN(C(=O)[C@H](CCCCN)n3cc([C@@H](N)[C@H](C)CC)nn3)CC2)n1 (some centres not stated)	50*	.	.	.	-3	5	6
CCC1CCc2sc(C(=O)NCC(c3ccccc3OC)N3CCCC3)cc2C1 (configuration not stated)	49*	.	.	.	1	17	12
Cc1ccc2nc3c(cc(C#N)c(=N)n3Cc3cccnc3)c(=O)n2c1	-4	2	0	-8	.	.	.
CN(C)c1ccnc2c[cH-]cc12.[Fe].c1ccc(-[c-]2[c-](-c3ccccc3)[c-](-c3ccccc3)[c-](-c3ccccc3)[c-]2-c2ccccc2)cc1 (configuration not stated)	47*!	4	.	8	-4	4	5
CC(=O)c1ccc(S(=O)(=O)N2CCN(C(C)C(=O)N(C)Cc3ccccc3)CC2)cc1 (configuration not stated)	4	.	.	.	2	.	.
Cc1ccc(N(CC(=O)NC2CCCCC2)C(=O)CNC(=O)c2ccco2)cc1C	11	5	.	2	-4	.	.
CCN(C(=O)c1coc(=O)c(Br)c1)c1ccc2c(c1)OCO2	59*	19	0	32	17	18	0
CCCCCCCCCCCCOC(=O)C[N+](C)(C)C	46*	1	.	5	-3	10	1
CN(C)CCCN(C(=O)c1ccc(C(=O)c2ccccc2)cc1)c1nc2cc3c(cc2s1)OCO3	60*	11	.	8	-8	19	4
CC(C)CCNc1nnnc2c1sc1nc(N3CCOCC3)c3c(c12)CC(C)(C)SC3	9	-18	-1	6	8	.	.
CCCCNC1=CC(=O)C(=O)c2ccccc21	96*	91*	0	48*	19	84*	3	Fluor interf inh=>100
CN(C)CCN(Cc1cccs1)S(=O)(=O)c1csc(C(N)=O)c1	8	2	.	10	-5	.	.
S=C(NCCc1cccc(Cl)c1)NCc1ccccc1	2	0	.	.	.	.	.
Cc1ccc(-c2cc(C(=O)NCCCN3CCOCC3)c3ccc(Cl)c(C)c3n2)cc1	55*	-10	.	3	-5	24	11
CSc1ccc(CN(C)C(=O)c2cccc(S(=O)(=O)NCc3ccccc3)c2)cc1	67*	-14	.	2	-3	36	5
Cc1ccc(S(=O)(=O)/N=C2\C=C(Nc3ccc(O)cc3)C(=O)c3ccccc32)cc1	96*	.	.	.	34	97*	1	Fluor interf inh=>100
COc1cc(OC)cc(-c2sc3ccc(OC)cc3c2-c2ccc(OCCN3CCCCC3)cc2)c1	60*	.	.	.	-2	-3	9
CCCCCCOC(=O)C(C#N)c1nc2ccccc2nc1N1CCN(CC)CC1 (configuration not stated)	42*	-17	0	4	5	28	10
CC(C)c1ccc(/C=N/Nc2cc(N3CCOCC3)nc(N3CCOCC3)n2)cc1	62*	-9	0	0	2	46*	11	Fluor interf inh=>100
